Assay results reported in ChEMBL document CHEMBL3739379, “Anti-Candida activity and cytotoxicity of a large library of new N-substituted-1,3-thiazolidin-4-one derivatives” (Eur J Med Chem, 2016).
≈ marks a conversion by molar mass, not a printed value.

What was measured:
Format in all cases: functional
Proteus mirabilis = assay: Antibacterial activity against Proteus mirabilis after 18 to 22 hrs by broth microdilution method
Summary of the method: (§1)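 Broth microdilution per NCCLS in Mueller-Hinton II broth; isolates subcultured for purity. Compounds dissolved in DMSO, serial dilutions 256 to 0.5 µg/mL; inoculum 10^5/mL. Controls: organism without compound, medium only. Incubation 18 to 22 h at 35 °C. MIC is the lowest concentration giving complete growth inhibition, read by unaided eye.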

Candida parapsilosis = assay: Antifungal activity against Candida parapsilosis clinical isolate after 24 hrs by sabouraud dextrose broth based microdilution method; conditions: Lodderomyces parapsilosis
Summary of the method: (§2)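 Clinical isolates identified by conventional methods and subcultured for purity. Broth microdilution per NCCLS in Sabouraud dextrose broth; compounds dissolved in DMSO and serially diluted; inoculum 10^3/mL. Controls: fungi without compound, medium only. Incubated 24 h at 37 °C. MIC is the lowest concentration with complete growth inhibition by unaided eye. Values are geometric means over isolates per species.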

Candida tropicalis = assay: Antifungal activity against Candida tropicalis clinical isolate after 24 hrs by sabouraud dextrose broth based microdilution method; summary of the method: as §2
Enterobacter sp. = assay: Antibacterial activity against Enterobacter sp. after 18 to 22 hrs by broth microdilution method; summary of the method: as §1
Nakaseomyces glabratus = assay: Antifungal activity against Candida glabrata clinical isolate after 24 hrs by sabouraud dextrose broth based microdilution method; summary of the method: as §2
[1] = test system: Staphylococcus haemolyticus; assay: Antibacterial activity against Staphylococcus haemolyticus after 18 to 22 hrs by broth microdilution method; summary of the method: as §1
[Candida] sake = Antifungal activity against Candida sake clinical isolate after 24 hrs by sabouraud dextrose broth based microdilution method; conditions: Fermentozyma sake; summary of the method: as §2
Escherichia coli = assay: Antibacterial activity against Escherichia coli at after 18 to 22 hrs by broth microdilution method; summary of the method: as §1
Staphylococcus aureus = assay: Antibacterial activity against Staphylococcus aureus after 18 to 22 hrs by broth microdilution method; summary of the method: as §1
Enterococcus faecalis = assay: Antibacterial activity against […] faecalis after 18 to 22 hrs by broth microdilution method; summary of the method: as §1
Candida albicans = assay: Antifungal activity against Candida albicans clinical isolate after 24 hrs by sabouraud dextrose broth based microdilution method; summary of the method: as §2
Pichia kudriavzevii = assay: Antifungal activity against Candida krusei clinical isolate after 24 hrs by sabouraud dextrose broth based microdilution method; summary of the method: as §2
Staphylococcus warneri = assay: Antibacterial activity against Staphylococcus warneri after 18 to 22 hrs by broth microdilution method; summary of the method: as §1
Klebsiella oxytoca = assay: Antibacterial activity against Klebsiella oxytoca after 18 to 22 hrs by broth microdilution method; summary of the method: as §1

CC1CCC/C1=N\N=C1/SCC(=O)N1Cc1cccc2ccccc12 (stereo unspecified) was tested, and the MIC (Proteus mirabilis) was over 256 µg/mL, the MIC (Candida parapsilosis) was 8 µg/mL (≈ 22.8 µM) and the MIC (Candida tropicalis) was 2 µg/mL (≈ 5.69 µM). It also gave an MIC (Enterobacter sp.) of over 256 µg/mL, an MIC (Nakaseomyces glabratus) of 32 µg/mL (≈ 91 µM) and an MIC [1] of over 256 µg/mL. For the same molecule, the MIC ([Candida] sake) was 2 µg/mL (≈ 5.69 µM), the MIC (Escherichia coli) was over 256 µg/mL and the MIC (Staphylococcus aureus) was over 256 µg/mL. It also gave an MIC (Enterococcus faecalis) of over 256 µg/mL, an MIC (Candida albicans) of 4 µg/mL (≈ 11.4 µM) and an MIC (Pichia kudriavzevii) of 2 µg/mL (≈ 5.69 µM). It also gave an MIC (Staphylococcus warneri) of over 256 µg/mL and an MIC (Klebsiella oxytoca) of over 256 µg/mL.
Molecule O=C1CS/C(=N\N=C\c2ccco2)N1Cc1cccc2ccccc12 has an MIC (Proteus mirabilis) of over 256 µg/mL, an MIC (Candida parapsilosis) of 16 µg/mL (≈ 45.8 µM) and an MIC (Candida tropicalis) of 8 µg/mL (≈ 22.9 µM). The MIC (Enterobacter sp.) was over 256 µg/mL, the MIC (Nakaseomyces glabratus) was 8 µg/mL (≈ 22.9 µM) and the MIC [1] was over 256 µg/mL. For the same molecule, the MIC ([Candida] sake) was 2 µg/mL (≈ 5.72 µM), the MIC (Escherichia coli) was over 256 µg/mL and the MIC (Staphylococcus aureus) was over 256 µg/mL. The MIC (Enterococcus faecalis) was over 256 µg/mL, the MIC (Candida albicans) was 16 µg/mL (≈ 45.8 µM) and the MIC (Pichia kudriavzevii) was 16 µg/mL (≈ 45.8 µM). The MIC (Staphylococcus warneri) was over 256 µg/mL and the MIC (Klebsiella oxytoca) was over 256 µg/mL.
Molecule C/C(=N\N=C1/SCC(=O)N1Cc1cccc2ccccc12)C1CCCCC1 has an MIC (Proteus mirabilis) of over 256 µg/mL, an MIC (Candida parapsilosis) of 16 µg/mL (≈ 42.2 µM) and an MIC (Candida tropicalis) of 256 µg/mL (≈ 675 µM). The MIC (Enterobacter sp.) was over 256 µg/mL, the MIC (Nakaseomyces glabratus) was 8 µg/mL (≈ 21.1 µM) and the MIC [1] was over 256 µg/mL. The MIC ([Candida] sake) was 16 µg/mL (≈ 42.2 µM), the MIC (Escherichia coli) was over 256 µg/mL and the MIC (Staphylococcus aureus) was over 256 µg/mL. The MIC (Enterococcus faecalis) was over 256 µg/mL, the MIC (Candida albicans) was 8 µg/mL (≈ 21.1 µM) and the MIC (Pichia kudriavzevii) was 2 µg/mL (≈ 5.27 µM). For the same molecule, the MIC (Staphylococcus warneri) was over 256 µg/mL and the MIC (Klebsiella oxytoca) was over 256 µg/mL.
In the case of CCC(CC)=N/N=C1\SCC(=O)N1CN1C(=O)c2ccccc2C1=O, the MIC (Proteus mirabilis) is reported as over 256 µg/mL, the MIC (Candida parapsilosis) is reported as 8 µg/mL (≈ 22.3 µM) and the MIC (Candida tropicalis) is reported as 8 µg/mL (≈ 22.3 µM). It also gave an MIC (Enterobacter sp.) of over 256 µg/mL, an MIC (Nakaseomyces glabratus) of 8 µg/mL (≈ 22.3 µM) and an MIC [1] of over 256 µg/mL. For the same molecule, the MIC ([Candida] sake) was 8 µg/mL (≈ 22.3 µM), the MIC (Escherichia coli) was over 256 µg/mL and the MIC (Staphylococcus aureus) was over 256 µg/mL. The MIC (Enterococcus faecalis) was over 256 µg/mL, the MIC (Candida albicans) was 2 µg/mL (≈ 5.58 µM) and the MIC (Pichia kudriavzevii) was 8 µg/mL (≈ 22.3 µM). The MIC (Staphylococcus warneri) was over 256 µg/mL and the MIC (Klebsiella oxytoca) was over 256 µg/mL.
C/C(=N\N=C1/SCC(=O)N1Cc1cccc2ccccc12)c1cccs1 gave an MIC (Proteus mirabilis) of over 256 µg/mL, an MIC (Candida parapsilosis) of 16 µg/mL (≈ 42.2 µM) and an MIC (Candida tropicalis) of 2 µg/mL (≈ 5.27 µM). The MIC (Enterobacter sp.) was over 256 µg/mL, the MIC (Nakaseomyces glabratus) was 8 µg/mL (≈ 21.1 µM) and the MIC [1] was over 256 µg/mL. It also gave an MIC ([Candida] sake) of 2 µg/mL (≈ 5.27 µM), an MIC (Escherichia coli) of over 256 µg/mL and an MIC (Staphylococcus aureus) of over 256 µg/mL. For the same molecule, the MIC (Enterococcus faecalis) was over 256 µg/mL, the MIC (Candida albicans) was 2 µg/mL (≈ 5.27 µM) and the MIC (Pichia kudriavzevii) was 16 µg/mL (≈ 42.2 µM). It also gave an MIC (Staphylococcus warneri) of over 256 µg/mL and an MIC (Klebsiella oxytoca) of over 256 µg/mL.
With CC1CC/C(=N\N=C2/SCC(=O)N2Cc2ccc([N+](=O)[O-])cc2)C1 (stereo unspecified) the MIC (Proteus mirabilis) was over 256 µg/mL, the MIC (Candida parapsilosis) was 64 µg/mL (≈ 185 µM) and the MIC (Candida tropicalis) was 128 µg/mL (≈ 370 µM). It also gave an MIC (Enterobacter sp.) of over 256 µg/mL, an MIC (Nakaseomyces glabratus) of 16 µg/mL (≈ 46.2 µM) and an MIC [1] of over 256 µg/mL. The MIC ([Candida] sake) was 256 µg/mL (≈ 739 µM), the MIC (Escherichia coli) was over 256 µg/mL and the MIC (Staphylococcus aureus) was over 256 µg/mL. The MIC (Enterococcus faecalis) was over 256 µg/mL, the MIC (Candida albicans) was 2 µg/mL (≈ 5.77 µM) and the MIC (Pichia kudriavzevii) was 256 µg/mL (≈ 739 µM). For the same molecule, the MIC (Staphylococcus warneri) was over 256 µg/mL and the MIC (Klebsiella oxytoca) was over 256 µg/mL.
For O=C1c2ccccc2C(=O)N1CN1C(=O)CS/C1=N\N=C\c1ccc2c(c1)OCO2, the MIC (Proteus mirabilis) was over 256 µg/mL, the MIC (Candida parapsilosis) was 128 µg/mL (≈ 303 µM) and the MIC (Candida tropicalis) was 8 µg/mL (≈ 18.9 µM). The MIC (Enterobacter sp.) was over 256 µg/mL, the MIC (Nakaseomyces glabratus) was 8 µg/mL (≈ 18.9 µM) and the MIC [1] was over 256 µg/mL. For the same molecule, the MIC ([Candida] sake) was 128 µg/mL (≈ 303 µM), the MIC (Escherichia coli) was over 256 µg/mL and the MIC (Staphylococcus aureus) was over 256 µg/mL. For the same molecule, the MIC (Enterococcus faecalis) was over 256 µg/mL, the MIC (Candida albicans) was 8 µg/mL (≈ 18.9 µM) and the MIC (Pichia kudriavzevii) was 32 µg/mL (≈ 75.8 µM). For the same molecule, the MIC (Staphylococcus warneri) was over 256 µg/mL and the MIC (Klebsiella oxytoca) was over 256 µg/mL.
Work on O=C1c2ccccc2C(=O)N1CN1C(=O)CS/C1=N\N=C\c1cccc2ccccc12 yielded an MIC (Proteus mirabilis) of over 256 µg/mL, an MIC (Candida parapsilosis) of 128 µg/mL (≈ 299 µM) and an MIC (Candida tropicalis) of 128 µg/mL (≈ 299 µM). For the same molecule, the MIC (Enterobacter sp.) was over 256 µg/mL, the MIC (Nakaseomyces glabratus) was 16 µg/mL (≈ 37.3 µM) and the MIC [1] was over 256 µg/mL. The MIC ([Candida] sake) was 128 µg/mL (≈ 299 µM), the MIC (Escherichia coli) was over 256 µg/mL and the MIC (Staphylococcus aureus) was over 256 µg/mL. For the same molecule, the MIC (Enterococcus faecalis) was over 256 µg/mL, the MIC (Candida albicans) was 256 µg/mL (≈ 597 µM) and the MIC (Pichia kudriavzevii) was 128 µg/mL (≈ 299 µM). For the same molecule, the MIC (Staphylococcus warneri) was over 256 µg/mL and the MIC (Klebsiella oxytoca) was over 256 µg/mL.
Molecule CCCCC/C(C)=N/N=C1\SCC(=O)N1Cc1cccc2ccccc12 has an MIC (Proteus mirabilis) of over 256 µg/mL, an MIC (Candida parapsilosis) of 2 µg/mL (≈ 5.44 µM) and an MIC (Candida tropicalis) of 64 µg/mL (≈ 174 µM). The MIC (Enterobacter sp.) was over 256 µg/mL, the MIC (Nakaseomyces glabratus) was 8 µg/mL (≈ 21.8 µM) and the MIC [1] was over 256 µg/mL. The MIC ([Candida] sake) was 2 µg/mL (≈ 5.44 µM), the MIC (Escherichia coli) was over 256 µg/mL and the MIC (Staphylococcus aureus) was over 256 µg/mL. For the same molecule, the MIC (Enterococcus faecalis) was over 256 µg/mL, the MIC (Candida albicans) was 4 µg/mL (≈ 10.9 µM) and the MIC (Pichia kudriavzevii) was 2 µg/mL (≈ 5.44 µM). The MIC (Staphylococcus warneri) was over 256 µg/mL and the MIC (Klebsiella oxytoca) was over 256 µg/mL.
